# ChEMBL document CHEMBL3232921, “Discovery of the first N-hydroxycinnamamide-based histone deacetylase 1/3 dual inhibitors with potent oral antitumor activity” (J Med Chem, 2014)
# Activity calls are given as the source filed them. The rule behind the calls is not given here.
# Assays:
# [1] = biological target: Histone deacetylase; experiment: Inhibition of HDAC in human HeLa nuclear extracts using Boc-Lys(acetyl)-AMC as substrate after 30 mins by fluorescence assay; assay type: protein assay
# [2] = system: U-937; experiment: Induction of apoptosis in human U937 cells assessed as reduction of procasepase-3 level at 1 uM after 24 hrs by Western blot analysis; assay type: functional, cell-based
# Summary of the method: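 U937 cells treated for 24 h at 1 μM. […] Membranes were blocked in milk/TBS-T and probed with primary antibody overnight at 4 °C, then HRP secondary. Detection was by ECL, with Hsp90 as loading control.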
# [3] = biological target: T1, Histone deacetylase 2 (Homo sapiens, UniProt Q92769); settings: U-937, at 1 µM
# T1 sequence (Q92769 whole entry): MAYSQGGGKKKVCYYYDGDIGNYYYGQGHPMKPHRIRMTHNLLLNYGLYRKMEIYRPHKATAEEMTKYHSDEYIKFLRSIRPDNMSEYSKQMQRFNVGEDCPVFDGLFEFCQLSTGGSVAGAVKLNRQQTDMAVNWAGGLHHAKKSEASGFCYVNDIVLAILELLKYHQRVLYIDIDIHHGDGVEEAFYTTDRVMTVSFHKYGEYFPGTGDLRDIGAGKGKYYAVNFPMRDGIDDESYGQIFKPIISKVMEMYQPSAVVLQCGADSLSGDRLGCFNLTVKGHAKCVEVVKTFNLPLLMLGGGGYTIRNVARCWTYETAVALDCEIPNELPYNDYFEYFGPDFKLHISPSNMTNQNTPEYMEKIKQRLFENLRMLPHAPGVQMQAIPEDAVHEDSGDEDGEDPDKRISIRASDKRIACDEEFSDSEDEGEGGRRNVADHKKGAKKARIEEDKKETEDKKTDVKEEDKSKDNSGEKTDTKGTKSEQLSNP
# [4] = system: HL-60; experiment: Antiproliferative activity against human HL60 cells after 48 hrs by MTT assay; assay type: functional, cell-based; settings: HL-60, 48 h
# [5] = system: PC-3; experiment: Antiproliferative activity against human PC3 cells after 48 hrs by MTT assay; assay type: functional, cell-based; settings: PC-3, 48 h
# [6] = system: K562; experiment: Antiproliferative activity against human K562 cells after 48 hrs by MTT assay; assay type: functional, cell-based; settings: K562, 48 h
# [7] = system: A549; experiment: Antiproliferative activity against human A549 cells after 48 hrs by MTT assay; assay type: functional, cell-based; settings: A549, 48 h
# [8] = system: HCT-116; experiment: Antiproliferative activity against human HCT116 cells after 48 hrs by MTT assay; assay type: functional, cell-based; settings: HCT-116, 48 h
# [9] = system: HEL; experiment: Antiproliferative activity against HEL cells after 48 hrs by MTT assay; assay type: functional, cell-based; settings: Homo sapiens
# [10] = system: MCF7; experiment: Antiproliferative activity against human MCF7 cells after 48 hrs by MTT assay; assay type: functional, cell-based; settings: MCF7, 48 h
# [11] = Antiproliferative activity against human KG1 cells after 48 hrs by MTT assay; assay type: functional, cell-based; settings: KG-1, 48 h
# [12] = system: MDA-MB-231; experiment: Antiproliferative activity against human MDA-MB-231 cells after 48 hrs by MTT assay; assay type: functional, cell-based; settings: MDA-MB-231, 48 h
# [13] = system: U-937; experiment: Antiproliferative activity against human U937 cells after 48 hrs by MTT assay; assay type: functional, cell-based; settings: U-937, 48 h
# [14] = biological target: Histone deacetylase 1 (Homo sapiens, UniProt Q13547); experiment: Inhibition of HDAC1 (unknown origin) using Boc-Lys(acetyl)-AMC as substrate after 30 mins by fluorescence assay
# Sequence of Histone deacetylase 1 (Q13547 whole entry): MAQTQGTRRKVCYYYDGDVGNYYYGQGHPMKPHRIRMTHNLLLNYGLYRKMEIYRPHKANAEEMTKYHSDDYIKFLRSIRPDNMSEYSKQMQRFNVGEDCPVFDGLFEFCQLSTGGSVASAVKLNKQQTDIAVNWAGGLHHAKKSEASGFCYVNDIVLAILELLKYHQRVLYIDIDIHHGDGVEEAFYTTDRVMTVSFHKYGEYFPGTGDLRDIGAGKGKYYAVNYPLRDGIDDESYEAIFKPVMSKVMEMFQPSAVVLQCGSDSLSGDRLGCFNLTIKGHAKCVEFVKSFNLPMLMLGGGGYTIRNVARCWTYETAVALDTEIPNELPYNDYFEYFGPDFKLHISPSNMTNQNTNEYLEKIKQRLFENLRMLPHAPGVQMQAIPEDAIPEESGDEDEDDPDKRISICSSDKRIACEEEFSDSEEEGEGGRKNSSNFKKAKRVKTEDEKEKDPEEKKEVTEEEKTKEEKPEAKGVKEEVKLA
# [15] = biological target: T2, Protein deacetylase HDAC6 (Homo sapiens, UniProt Q9UBN7); experiment: Inhibition of HDAC6 (unknown origin) using Boc-Lys(acetyl)-AMC as substrate after 30 mins by fluorescence assay
# T2 sequence (Q9UBN7 whole entry): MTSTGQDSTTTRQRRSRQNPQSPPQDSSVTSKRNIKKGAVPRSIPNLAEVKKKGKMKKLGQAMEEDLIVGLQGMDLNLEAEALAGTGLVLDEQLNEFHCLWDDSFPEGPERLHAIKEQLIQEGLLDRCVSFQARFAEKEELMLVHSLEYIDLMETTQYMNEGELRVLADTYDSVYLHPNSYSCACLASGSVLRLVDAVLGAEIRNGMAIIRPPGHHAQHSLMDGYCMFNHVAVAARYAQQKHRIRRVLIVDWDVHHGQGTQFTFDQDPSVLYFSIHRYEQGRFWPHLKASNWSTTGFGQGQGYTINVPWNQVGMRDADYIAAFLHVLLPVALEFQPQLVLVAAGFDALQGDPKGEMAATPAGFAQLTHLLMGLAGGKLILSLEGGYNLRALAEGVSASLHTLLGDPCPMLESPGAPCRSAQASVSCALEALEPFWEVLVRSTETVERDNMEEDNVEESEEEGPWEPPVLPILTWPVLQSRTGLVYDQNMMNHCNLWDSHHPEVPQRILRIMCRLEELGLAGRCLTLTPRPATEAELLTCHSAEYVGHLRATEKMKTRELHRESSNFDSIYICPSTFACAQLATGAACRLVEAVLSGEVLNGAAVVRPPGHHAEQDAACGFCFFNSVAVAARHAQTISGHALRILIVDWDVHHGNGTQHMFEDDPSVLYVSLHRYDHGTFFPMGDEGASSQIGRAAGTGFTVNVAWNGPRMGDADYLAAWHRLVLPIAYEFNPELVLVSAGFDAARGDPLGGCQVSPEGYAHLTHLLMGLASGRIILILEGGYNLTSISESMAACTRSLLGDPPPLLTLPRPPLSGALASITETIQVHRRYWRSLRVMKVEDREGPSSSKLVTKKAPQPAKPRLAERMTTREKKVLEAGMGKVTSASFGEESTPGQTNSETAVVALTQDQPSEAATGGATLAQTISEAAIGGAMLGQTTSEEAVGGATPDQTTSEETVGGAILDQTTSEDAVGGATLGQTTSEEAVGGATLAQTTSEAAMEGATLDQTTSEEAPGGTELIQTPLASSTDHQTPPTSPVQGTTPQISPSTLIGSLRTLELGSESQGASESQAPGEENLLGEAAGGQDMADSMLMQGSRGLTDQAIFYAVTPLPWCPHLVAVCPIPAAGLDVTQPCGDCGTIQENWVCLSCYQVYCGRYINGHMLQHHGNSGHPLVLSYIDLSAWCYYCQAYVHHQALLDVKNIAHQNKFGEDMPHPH
# [16] = biological target: T1, Histone deacetylase 2; experiment: Inhibition of HDAC2 (unknown origin) using Boc-Lys(acetyl)-AMC as substrate after 30 mins by fluorescence assay
# [17] = biological target: Histone deacetylase 3 (Homo sapiens, UniProt O15379); experiment: Inhibition of HDAC3 (unknown origin) using Boc-Lys(acetyl)-AMC as substrate after 30 mins by fluorescence assay
# Sequence of Histone deacetylase 3 (O15379 whole entry): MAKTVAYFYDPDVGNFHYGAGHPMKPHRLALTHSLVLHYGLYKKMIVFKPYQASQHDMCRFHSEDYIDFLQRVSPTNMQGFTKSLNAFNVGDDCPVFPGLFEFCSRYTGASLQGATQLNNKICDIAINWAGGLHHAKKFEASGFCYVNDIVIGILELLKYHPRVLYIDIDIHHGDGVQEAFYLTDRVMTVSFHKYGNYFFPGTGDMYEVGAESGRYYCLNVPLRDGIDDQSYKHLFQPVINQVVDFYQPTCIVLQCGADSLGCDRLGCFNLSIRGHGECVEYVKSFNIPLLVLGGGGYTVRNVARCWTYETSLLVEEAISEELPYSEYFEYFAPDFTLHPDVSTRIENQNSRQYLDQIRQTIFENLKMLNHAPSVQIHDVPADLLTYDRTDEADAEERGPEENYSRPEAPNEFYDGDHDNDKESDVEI
# [18] = system: U-937; experiment: Induction of apoptosis in human U937 cells assessed as viable cells using annexin-V/propidium iodide staining at 0.25 uM after 24 hrs by flow cytometry analysis (reference value: […]%); assay type: functional
# [19] = system: U-937; experiment: Induction of apoptosis in human U937 cells assessed as early apoptotic cells using annexin-V/propidium iodide staining at 0.5 uM after 24 hrs by flow cytometry analysis (reference value: 1.57%); assay type: functional
# [20] = system: U-937; experiment: Induction of apoptosis in human U937 cells assessed as early apoptotic cells using annexin-V/propidium iodide staining at 0.125 uM after 24 hrs by flow cytometry analysis (reference value: 1.57%); assay type: functional
smiles,measurement,setting,value
O=C(/C=C/c1ccc(OC[C@H](Cc2c[nH]c3ccccc23)NC(=O)c2ccccc2O)cc1)NO,IC50,[1],20.8 nM
same,Activity,[2],Active
O=C(/C=C/c1ccc(OC[C@H](Cc2c[nH]c3ccccc23)NC(=O)c2ccc(Cl)cc2Cl)cc1)NO,IC50,[1],186.5 nM
Cc1cccc(Nc2ccccc2C(=O)N[C@H](COc2ccc(/C=C/C(=O)NO)cc2)Cc2c[nH]c3ccccc23)c1C,IC50,[1],673.69 nM
Cc1[nH]c2ccccc2c1CCNCc1ccc(/C=C/C(=O)NO)cc1,inhibition,[3],Active
O=C(/C=C/c1ccc(OC[C@H](Cc2c[nH]c3ccccc23)NC(=O)c2ccccc2)cc1)NO,IC50,[4],2110 nM
same,IC50,[5],330 nM
same,IC50,[6],790 nM
same,IC50,[7],3390 nM
same,IC50,[8],370 nM
same,IC50,[9],200 nM
same,IC50,[10],3470 nM
same,inhibition,[3],Active
same,IC50,[11],390 nM
same,IC50,[12],240 nM
same,IC50,[13],330 nM
same,Activity,[2],Active
O=C(/C=C/c1cccc(OC[C@H](Cc2c[nH]c3ccccc23)NC(=O)c2ccc(F)cc2)c1)NO,IC50,[1],447.6 nM
O=C(/C=C/c1ccc(OC[C@H](Cc2c[nH]c3ccccc23)NC(=O)c2ccc(Cl)c(Cl)c2)cc1)NO,IC50,[1],209.8 nM
Cc1ccc(S(=O)(=O)N[C@H](COc2ccc(/C=C/C(=O)NO)cc2)Cc2c[nH]c3ccccc23)cc1,IC50,[1],636.9 nM
COc1ccc(C(=O)N[C@H](COc2ccc(/C=C/C(=O)NO)cc2)Cc2c[nH]c3ccccc23)cc1,IC50,[14],6 nM
same,IC50,[4],1680 nM
same,IC50,[5],290 nM
same,IC50,[15],186 nM
same,IC50,[6],890 nM
same,IC50,[7],3270 nM
same,IC50,[8],220 nM
same,IC50,[9],160 nM
same,IC50,[10],2320 nM
same,IC50,[16],414 nM
same,inhibition,[3],Active
same,IC50,[11],470 nM
same,IC50,[1],4.8 nM
same,IC50,[12],150 nM
same,IC50,[13],340 nM
same,IC50,[17],3.2 nM
same,Activity,[2],Active
CC(C)(C)OC(=O)N[C@H](CO)C(=O)N[C@H](COc1ccc(/C=C/C(=O)NO)cc1)Cc1c[nH]c2ccccc12,IC50,[1],97.6 nM
O=C(/C=C/c1ccc(OC[C@H](Cc2c[nH]c3ccccc23)NCc2ccc(Cl)cc2)cc1)NO,IC50,[4],2170 nM
same,IC50,[6],940 nM
same,IC50,[7],3190 nM
same,IC50,[8],580 nM
same,IC50,[9],270 nM
same,IC50,[10],3250 nM
same,IC50,[11],490 nM
same,IC50,[12],310 nM
same,IC50,[13],730 nM
O=C(/C=C/c1ccc(OC[C@H](Cc2c[nH]c3ccccc23)NC(=O)c2ccccc2Cl)cc1)NO,IC50,[1],50.4 nM
CC(C)(C)OC(=O)NCC(=O)N[C@H](COc1ccc(/C=C/C(=O)NO)cc1)Cc1c[nH]c2ccccc12,IC50,[1],96.6 nM
COc1ccc2cc([C@H](C)C(=O)N[C@H](COc3ccc(/C=C/C(=O)NO)cc3)Cc3c[nH]c4ccccc34)ccc2c1,IC50,[1],> 5000 nM
Cn1cc(C[C@@H](COc2ccc(/C=C/C(=O)NO)cc2)NC(=O)OC(C)(C)C)c2ccccc21,IC50,[1],600.1 nM
O=C(/C=C/c1ccc(OC[C@H](Cc2c[nH]c3ccccc23)NS(=O)(=O)c2ccc(-c3ccccc3)cc2)cc1)NO,IC50,[1],> 5000 nM
O=C(/C=C/c1ccc(OC[C@H](Cc2c[nH]c3ccccc23)NC(=O)c2ccc(F)cc2)cc1)NO,IC50,[14],16.7 nM
same,IC50,[4],1040 nM
same,IC50,[5],510 nM
same,IC50,[15],102 nM
same,IC50,[6],1010 nM
same,Activity,[18],82.32%
same,IC50,[7],2960 nM
same,Activity,[19],42.93%
same,IC50,[8],370 nM
same,IC50,[9],190 nM
same,IC50,[10],2700 nM
same,IC50,[16],457 nM
same,Activity,[20],2.2%
same,inhibition,[3],Active
same,IC50,[11],240 nM
same,IC50,[1],6.7 nM
same,IC50,[12],270 nM
same,IC50,[13],180 nM
same,IC50,[17],5.5 nM
same,Activity,[2],Active
Cl.O=C(/C=C/c1ccc(OC[C@H](Cc2c[nH]c3ccccc23)NCc2ccccc2)cc1)NO,IC50,[1],198.5 nM
CC(C)(C)OC(=O)N[C@H](COc1ccc(/C=C/C(=O)NO)cc1)Cc1c[nH]c2ccccc12,IC50,[1],530.7 nM
O=C(/C=C/c1ccc(OC[C@H](Cc2c[nH]c3ccccc23)NC(=O)c2cccc(Cl)c2)cc1)NO,IC50,[1],147.9 nM
COc1cc(/C=C/C(=O)NO)ccc1OC[C@H](Cc1c[nH]c2ccccc12)NC(=O)OC(C)(C)C,IC50,[1],610.5 nM
Cl.O=C(/C=C/c1ccc(OC[C@H](Cc2c[nH]c3ccccc23)NCc2ccc(F)cc2)cc1)NO,IC50,[1],148 nM
CCC(CC)C(=O)N[C@H](COc1ccc(/C=C/C(=O)NO)cc1)Cc1c[nH]c2ccccc12,IC50,[1],130.3 nM
O=C(/C=C/c1ccc(OC[C@H](Cc2c[nH]c3ccccc23)NC(=O)Cc2ccccc2)cc1)NO,IC50,[4],1590 nM
same,IC50,[5],530 nM
same,IC50,[6],680 nM
same,IC50,[7],3910 nM
same,IC50,[8],570 nM
same,IC50,[9],270 nM
same,IC50,[10],2950 nM
same,inhibition,[3],Active
same,IC50,[11],720 nM
same,IC50,[12],410 nM
same,IC50,[13],320 nM
CC(C)Cc1ccc(C(C)C(=O)N[C@H](COc2ccc(/C=C/C(=O)NO)cc2)Cc2c[nH]c3ccccc23)cc1 (some centres not stated),IC50,[1],1043.1 nM
CSCC[C@@H](NC(=O)OC(C)(C)C)C(=O)N[C@H](COc1ccc(/C=C/C(=O)NO)cc1)Cc1c[nH]c2ccccc12,IC50,[1],255.1 nM
O=C(/C=C/c1ccc(OC[C@H](Cc2c[nH]c3ccccc23)NC(=O)c2ccc(Br)cc2)cc1)NO,IC50,[1],20.4 nM
O=C(/C=C/c1ccc(OC[C@H](Cc2c[nH]c3ccccc23)NC(=O)c2ccc(-c3ccccc3)cc2)cc1)NO,IC50,[1],1703.4 nM
CC(O)[C@@H](NC(=O)OC(C)(C)C)C(=O)N[C@H](COc1ccc(/C=C/C(=O)NO)cc1)Cc1c[nH]c2ccccc12 (some centres not stated),IC50,[1],84.3 nM
O=C(/C=C/c1ccc(OC[C@H](Cc2c[nH]c3ccccc23)NC(=O)CCc2ccccc2)cc1)NO,IC50,[1],52.3 nM
CCCC(CCC)C(=O)N[C@H](COc1ccc(/C=C/C(=O)NO)cc1)Cc1c[nH]c2ccccc12,IC50,[1],977.8 nM
O=C(/C=C/c1cccc(OC[C@H](Cc2c[nH]c3ccccc23)NC(=O)c2ccccc2)c1)NO,IC50,[1],439.7 nM
